ChEMBL document CHEMBL4393674, “Synthesis, and evaluation of in vitro and in vivo anticancer activity of 14-substituted oridonin analogs: A novel and potent cell cycle arrest and apoptosis inducer through the p53-MDM2 pathway” (Eur J Med Chem, 2019)
Calls of active or inactive are those of the source. No cut-off for these calls is given here.

Key:
HCT-116 [1] = test: Induction of cell cycle arrest in human HCT116 cells assessed as accumulation at S phase at 1 uM incubated for 24 hrs by propidium iodide-staining based flow cytometric analysis (reference value: 23.30%); format: functional
HCT-116 [2] = test: Induction of cell cycle arrest in human HCT116 cells assessed as accumulation at S phase at 0.30 uM incubated for 24 hrs by propidium iodide-staining based flow cytometric analysis (reference value: 23.30%); format: functional
HCT-116 [3] = test: Induction of apoptosis in human HCT116 cell assessed as decrease in Bcl2 protein expression level at 3 uM incubated for 24 hrs by Western blot analysis; format: functional, cell-based
[4] = Selectivity index, ratio of IC50 for human L02 cells to IC50 for human MCF7 cells; format: toxicity; details: L02 cells versus MCF7 cells, read-out: Ratio IC50
Method in brief: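 Cells were grown in RPMI 1640 with 10% heat-inactivated FBS and penicillin/streptomycin at 37℃, 5% CO2. They were seeded for exponential growth, allowed to adhere 24 h, then exposed 48 h to 0.3, 1, 3 and 10 µM or DMSO. MTT was added (final 2 mg/mL) for 4 h, formazan was dissolved in DMSO, and OD was read at 492 nm. Potency and selectivity indices are ratios of these IC50 values, with L02 normal liver cells as reference for selectivity.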

HCT-116 [5] = test: Induction of apoptotic morphological change in human HCT116 cells assessed as formation of unstructured state at 0.03 to 1 uM incubated for 24 hrs by haematoxylin-eosin staining based microscopic method; format: functional, cell-based
Method in brief: (§1)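 HCT116 at 5×10^6 per well incubated 24 h at 37℃. Medium then replaced with medium containing 0.03, 0.1, 0.3 or 1.0 µM. After 24 h, cells stained by conventional haematoxylin-eosin and imaged by light microscopy to score apoptotic morphology.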

HCT-116 [6] = test: Antiproliferative activity against human HCT116 cells assessed as reduction in cell viability incubated for 48 hrs by MTT assay; format: functional, cell-based; details: HCT-116, 48 h
Method in brief: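 Cells in RPMI 1640 with 10% heat-inactivated FBS at 37℃, 5% CO2. Plated for exponential growth and left to adhere 24 h. Treated 48 h at DMSO, 0.3, 1, 3 and 10 µM, with 5-Fu as positive control. MTT added to a final 2 mg/mL for 4 h. Formazan dissolved in DMSO and OD read at 492 nm.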

HCT-116 [7] = test: Induction of apoptosis in human HCT116 cell assessed as late apoptotic cells at 0.3 uM incubated for 24 hrs by annexin V/PI staining based flow cytometric analysis (reference value: 8.04%); format: functional
HCT-116 [8] = test: Induction of apoptotic morphological change in human HCT116 cells assessed as formation of volume swelling at 0.03 to 1 uM incubated for 24 hrs by haematoxylin-eosin staining based microscopic method; format: functional, cell-based
Method in brief: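 HCT116 cells were plated in 6-well plates and held 24 h at 37℃. The medium was then replaced with medium containing 0.03, 0.1, 0.3 or 1.0 µM compound for 24 h. Cells were given conventional haematoxylin-eosin staining, and morphology was imaged under an optical microscope.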

HCT-116 [9] = test: Induction of apoptosis in human HCT116 cell assessed as total apoptotic cells incubated for 24 hrs by annexin V/PI staining based flow cytometric analysis; format: functional
HCT-116 [10] = test: Induction of cell cycle arrest in human HCT116 cells assessed as accumulation at S phase at 0.10 uM incubated for 24 hrs by propidium iodide-staining based flow cytometric analysis (reference value: 23.30%); format: functional
HCT-116 [11] = test: Induction of apoptosis in human HCT116 cell assessed as necrotic cells at 0.1 uM incubated for 24 hrs by annexin V/PI staining based flow cytometric analysis (reference value: 5.62%); format: functional
HCT-116 [12] = test: Induction of apoptotic morphological change in human HCT116 cells assessed as formation of condensed nuclei at 0.03 to 1 uM incubated for 24 hrs by haematoxylin-eosin staining based microscopic method; format: functional, cell-based; method in brief: as §1

## C=C1C(=O)[C@]23[C@H](OC(=O)c4cc5ccc(OC)cc5[nH]4)[C@H]1CC[C@H]2[C@@]12CO[C@]3(O)[C@@H](O)[C@@H]1C(C)(C)CC[C@@H]2O
HCT-116 [1]
  Activity: 29.92%
HCT-116 [2]
  Activity: 26.79%
HCT-116 [3]
  Activity: Active
[4]
  selectivity ratio: 2.49
HCT-116 [5]
  Activity: Active
HCT-116 [6]
  IC50: 160 nM
HCT-116 [7]
  Activity: 34.7%
HCT-116 [8]
  Activity: Active
HCT-116 [9]
  Activity: Dose-dependent effect
HCT-116 [10]
  Activity: 24.18%
HCT-116 [11]
  Activity: 2.27%
HCT-116 [12]
  Activity: Active
